Reference: paper PMC11966317 (ACS Omega, 2025)

Tests used:
[1] = tested on: heart, liver, spleen, lungs, and kidneys; assay: HE staining of major organs after treatment; format: in vivo, NOD/SCID mice; details: kidneys after 10 mg/kg every 3 days, five doses
CHO-hPD-L1 tumors = assay: Tumor volume and body weight during treatment; format: in vivo, NOD/SCID mice; details: 10 mg/kg every 3 days, five doses, monitored every 3 days
Summary of the method: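 Mice bearing CHO-hPD-L1 tumours were randomised to PBS or the anti-PD-L1 antibody (n = 3 each). Either was given at 10 mg/kg via the tail vein every 3 days, five doses over a 14-day cycle. Tumour volume and body weight were recorded. Endpoint was tumour volume >1500 mm3 or maximum diameter >20 mm.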

Atezolizumab: anti-PD-L1 monoclonal antibody
histopathology of major organs (HE staining) [1]: No histopathological abnormalities
body weight versus PBS group (CHO-hPD-L1 tumors): no notable differences in body weight
